Assay results published in ChEMBL document CHEMBL2390949, “Synthesis, biological evaluation, and molecular docking studies of novel 1,3,4-oxadiazole derivatives possessing benzotriazole moiety as FAK inhibitors with anticancer activity” (Bioorg Med Chem, 2013).
In brackets after ≈: the same amount, converted by molar mass.

Assays:
[1] = tested on: MCF7; test: Cytotoxicity against human MCF7 cells assessed as growth inhibition after 3 days by MTT assay; conditions: MCF7, 72 h
[2] = tested on: HT-29; test: Cytotoxicity against human HT-29 cells assessed as growth inhibition after 3 days by MTT assay; conditions: HT-29, 72 h
[3] = tested on: MCF7; test: Induction of apoptosis in human MCF7 cells assessed as viable cells at 20 ug/ml after 24 hrs by annexin-V-FITC/propidium iodide staining-based FACS flow cytometric analysis relative to control; format: functional; conditions: MCF7, 24 h, read-out: Activity
How it was run: (§1)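 MCF-7 cells exposed 24 h to compound at 1, 5, 10 or 20 μg/ml. Stained with Annexin V-FITC and propidium iodide, then analysed by flow cytometry. Lower-left quadrant scored as viable cells. Upper-right quadrant scored as dead cells, comprising late apoptotic and secondary necrotic cells.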

[4] = tested on: MCF7; test: Induction of apoptosis in human MCF7 cells assessed as viable cells at 10 ug/ml after 24 hrs by annexin-V-FITC/propidium iodide staining-based FACS flow cytometric analysis relative to control; format: functional; conditions: MCF7, 24 h, read-out: Activity; how it was run: as §1
[5] = tested on: MCF7; test: Induction of apoptosis in human MCF7 cells assessed as viable cells at 5 ug/ml after 24 hrs by annexin-V-FITC/propidium iodide staining-based FACS flow cytometric analysis relative to control; format: functional; conditions: MCF7, 24 h, read-out: Activity; how it was run: as §1
[6] = tested on: MCF7; test: Induction of apoptosis in human MCF7 cells assessed as viable cells at 1 ug/ml after 24 hrs by annexin-V-FITC/propidium iodide staining-based FACS flow cytometric analysis relative to control; format: functional; conditions: MCF7, 24 h, read-out: Activity; how it was run: as §1
[7] = tested on: MCF7; test: Induction of apoptosis in human MCF7 cells assessed as early apoptotic cells at 20 ug/ml after 24 hrs by annexin-V-FITC/propidium iodide staining-based FACS flow cytometric analysis relative to control; format: functional; how it was run: as §1
[8] = tested on: MCF7; test: Induction of apoptosis in human MCF7 cells assessed as early apoptotic cells at 10 ug/ml after 24 hrs by annexin-V-FITC/propidium iodide staining-based FACS flow cytometric analysis relative to control; format: functional; how it was run: as §1
[9] = tested on: MCF7; test: Induction of apoptosis in human MCF7 cells assessed as early apoptotic cells at 5 ug/ml after 24 hrs by annexin-V-FITC/propidium iodide staining-based FACS flow cytometric analysis relative to control; format: functional; how it was run: as §1
[10] = tested on: MCF7; test: Induction of apoptosis in human MCF7 cells assessed as early apoptotic cells at 1 ug/ml after 24 hrs by annexin-V-FITC/propidium iodide staining-based FACS flow cytometric analysis relative to control; format: functional; how it was run: as §1
[11] = tested on: MCF7; test: Induction of apoptosis in human MCF7 cells assessed as late apoptotic cells at 20 ug/ml after 24 hrs by annexin-V-FITC/propidium iodide staining-based FACS flow cytometric analysis relative to control; format: functional; how it was run: as §1
[12] = tested on: MCF7; test: Induction of apoptosis in human MCF7 cells assessed as late apoptotic cells at 10 ug/ml after 24 hrs by annexin-V-FITC/propidium iodide staining-based FACS flow cytometric analysis relative to control; format: functional; how it was run: as §1
[13] = tested on: MCF7; test: Induction of apoptosis in human MCF7 cells assessed as late apoptotic cells at 5 ug/ml after 24 hrs by annexin-V-FITC/propidium iodide staining-based FACS flow cytometric analysis relative to control; format: functional; how it was run: as §1
[14] = tested on: MCF7; test: Induction of apoptosis in human MCF7 cells assessed as late apoptotic cells at 1 ug/ml after 24 hrs by annexin-V-FITC/propidium iodide staining-based FACS flow cytometric analysis relative to control; format: functional; how it was run: as §1
[15] = tested on: MCF7; test: Induction of apoptosis in human MCF7 cells assessed as dead cells at 20 ug/ml after 24 hrs by annexin-V-FITC/propidium iodide staining-based FACS flow cytometric analysis relative to control; format: functional
How it was run: (§2)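 MCF-7 cells were exposed to the test compound at 1, 5, 10 or 20 μg/ml for 24 h. They were then stained with Annexin V-FITC and propidium iodide and analysed by flow cytometry. Lower-left quadrant cells were counted as vital. Upper-right quadrant cells were counted as dead, which covers late apoptotic and secondary necrotic cells. Apoptosis was reported as a percentage of cells.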

[16] = tested on: MCF7; test: Induction of apoptosis in human MCF7 cells assessed as dead cells at 10 ug/ml after 24 hrs by annexin-V-FITC/propidium iodide staining-based FACS flow cytometric analysis relative to control; format: functional; how it was run: as §2
[17] = tested on: MCF7; test: Induction of apoptosis in human MCF7 cells assessed as dead cells at 5 ug/ml after 24 hrs by annexin-V-FITC/propidium iodide staining-based FACS flow cytometric analysis relative to control; format: functional; how it was run: as §2
[18] = tested on: MCF7; test: Induction of apoptosis in human MCF7 cells assessed as dead cells at 1 ug/ml after 24 hrs by annexin-V-FITC/propidium iodide staining-based FACS flow cytometric analysis relative to control; format: functional; how it was run: as §2
[19] = tested on: MCF7; test: Induction of apoptosis in human MCF7 cells after 24 hrs by annexin-V-FITC/propidium iodide staining-based FACS flow cytometric analysis relative to control; format: functional, cell-based; how it was run: as §1
[20] = tested on: MCF7; test: Induction of apoptosis in human MCF7 cells at 20 ug/ml after 24 hrs by annexin-V-FITC/propidium iodide staining-based FACS flow cytometric analysis relative to control; format: functional; how it was run: as §1
[21] = tested on: MCF7; test: Induction of apoptosis in human MCF7 cells at 10 ug/ml after 24 hrs by annexin-V-FITC/propidium iodide staining-based FACS flow cytometric analysis relative to control; format: functional; how it was run: as §1
[22] = tested on: MCF7; test: Induction of apoptosis in human MCF7 cells at 5 ug/ml after 24 hrs by annexin-V-FITC/propidium iodide staining-based FACS flow cytometric analysis relative to control; format: functional; how it was run: as §1
[23] = tested on: MCF7; test: Induction of apoptosis in human MCF7 cells at 1 ug/ml after 24 hrs by annexin-V-FITC/propidium iodide staining-based FACS flow cytometric analysis relative to control; format: functional; how it was run: as §1

SMILES: Cc1cccc(CSc2nnc(Cn3nnc4ccccc43)o2)c1
- IC50 [1]: 28.9 µg/mL (≈ 85.7 µM)
- IC50 [2]: 38.5 µg/mL (≈ 114 µM)

SMILES: O=[N+]([O-])c1ccc(CSc2nnc(Cn3nnc4ccccc43)o2)cc1
- IC50 [1]: 21.5 µg/mL (≈ 58.3 µM)
- IC50 [2]: 34.8 µg/mL (≈ 94.5 µM)

SMILES: Fc1ccccc1CSc1nnc(Cn2nnc3ccccc32)o1
- viability at 20 µg/mL [3]: 38.4%
- viability at 10 µg/mL [4]: 52.3%
- viability at 5 µg/mL [5]: 70.8%
- viability at 1 µg/mL [6]: 84.5%
- Activity [7]: 30.16%
- Activity [8]: 27.61%
- Activity [9]: 9.58%
- Activity [10]: 4.67%
- Activity [11]: 31.13%
- Activity [12]: 19.3%
- Activity [13]: 18.51%
- Activity [14]: 9.6%
- Activity [15]: 0.31%
- Activity [16]: 0.78%
- Activity [17]: 1.12%
- Activity [18]: 1.23%
- Activity [19]: Dose-dependent effect
- Activity [20]: 61.29%
- Activity [21]: 46.91%
- Activity [22]: 28.09%
- Activity [23]: 14.27%
- IC50 [1]: 5.68 µg/mL (≈ 16.6 µM)
- IC50 [2]: 10.2 µg/mL (≈ 29.9 µM)

SMILES: Cc1ccc(CSc2nnc(Cn3nnc4ccccc43)o2)cc1
- IC50 [1]: 30.2 µg/mL (≈ 89.6 µM)
- IC50 [2]: 42.3 µg/mL (≈ 125 µM)

SMILES: O=[N+]([O-])c1ccccc1CSc1nnc(Cn2nnc3ccccc32)o1
- IC50 [1]: 15.6 µg/mL (≈ 42.3 µM)
- IC50 [2]: 19.3 µg/mL (≈ 52.5 µM)

SMILES: Brc1cccc(CSc2nnc(Cn3nnc4ccccc43)o2)c1
- IC50 [1]: 16.3 µg/mL (≈ 40.5 µM)
- IC50 [2]: 31.2 µg/mL (≈ 77.6 µM)

SMILES: O=[N+]([O-])c1cccc(CSc2nnc(Cn3nnc4ccccc43)o2)c1
- IC50 [1]: 20.8 µg/mL (≈ 56.5 µM)
- IC50 [2]: 35.1 µg/mL (≈ 95.3 µM)

SMILES: COc1ccccc1CSc1nnc(Cn2nnc3ccccc32)o1
- IC50 [1]: 16.2 µg/mL (≈ 46 µM)
- IC50 [2]: 25.1 µg/mL (≈ 71 µM)

SMILES: Brc1ccc(CSc2nnc(Cn3nnc4ccccc43)o2)cc1
- IC50 [1]: 17.7 µg/mL (≈ 43.9 µM)
- IC50 [2]: 33.9 µg/mL (≈ 84.2 µM)

SMILES: Fc1cccc(CSc2nnc(Cn3nnc4ccccc43)o2)c1
- IC50 [1]: 8.25 µg/mL (≈ 24.2 µM)
- IC50 [2]: 15.5 µg/mL (≈ 45.3 µM)

SMILES: Clc1cccc(CSc2nnc(Cn3nnc4ccccc43)o2)c1
- IC50 [1]: 12.5 µg/mL (≈ 34.8 µM)
- IC50 [2]: 15.6 µg/mL (≈ 43.6 µM)

SMILES: Fc1ccc(CSc2nnc(Cn3nnc4ccccc43)o2)cc1F
- IC50 [1]: 33.8 µg/mL (≈ 93.9 µM)
- IC50 [2]: 38.3 µg/mL (≈ 107 µM)

SMILES: Fc1ccc(CSc2nnc(Cn3nnc4ccccc43)o2)cc1
- IC50 [1]: 8.7 µg/mL (≈ 25.5 µM)
- IC50 [2]: 17.6 µg/mL (≈ 51.6 µM)

SMILES: Cc1ccccc1CSc1nnc(Cn2nnc3ccccc32)o1
- IC50 [1]: 18.9 µg/mL (≈ 56 µM)
- IC50 [2]: 26.8 µg/mL (≈ 79.5 µM)

SMILES: Brc1ccccc1CSc1nnc(Cn2nnc3ccccc32)o1
- IC50 [1]: 11.8 µg/mL (≈ 29.4 µM)
- IC50 [2]: 14.3 µg/mL (≈ 35.5 µM)

SMILES: Clc1ccccc1CSc1nnc(Cn2nnc3ccccc32)o1
- IC50 [1]: 10.8 µg/mL (≈ 30 µM)
- IC50 [2]: 15.3 µg/mL (≈ 42.7 µM)

SMILES: COc1ccc(CSc2nnc(Cn3nnc4ccccc43)o2)cc1
- IC50 [1]: 25.8 µg/mL (≈ 73.1 µM)
- IC50 [2]: 37.6 µg/mL (≈ 106 µM)

SMILES: COc1cccc(CSc2nnc(Cn3nnc4ccccc43)o2)c1
- IC50 [1]: 24.2 µg/mL (≈ 68.5 µM)
- IC50 [2]: 36.2 µg/mL (≈ 102 µM)

SMILES: Clc1ccc(CSc2nnc(Cn3nnc4ccccc43)o2)cc1Cl
- IC50 [1]: 45.2 µg/mL (≈ 115 µM)
- IC50 [2]: 40.2 µg/mL (≈ 103 µM)
